Assay results published in ChEMBL document CHEMBL1157032, “Synthesis and antimicrobial activity of novel pyrazolo[3,4-d]pyrimidin derivatives” (2010).
In brackets after ≈: the same amount, converted by molar mass. Activity calls are given as the source filed them. No cut-off for these calls is given here.

Legend:
Priestia megaterium [1] = test: Antimicrobial activity against Bacillus megaterium MTCC 1684 at 10 ug/ml after 24 hrs by agar diffusion method; assay type: functional
How it was run: (§1)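 Agar well diffusion on Mueller Hinton agar. Plates were seeded with bacterial suspension in sterile 0.85% saline at 10⁵ cfu/mL. Compound dilutions in 1% DMSO went into 6 mm wells, with DMSO alone as control. Plates were incubated 24 h at 37 ± 0.5 °C, and the zone of inhibition was measured in mm.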

Aspergillus flavus [2] = test: Antimicrobial activity against Aspergillus flavus MTCC 2501 at 30 ug/ml after 48 hrs by agar diffusion method; assay type: functional, organism-based
How it was run: (§2)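 Agar well diffusion on Sabouraud dextrose agar. Plates were spread with fungal spore suspension in sterile distilled water adjusted to 10⁶ cfu/mL. Compound dilutions in 1% DMSO went into 6 mm wells, with DMSO alone as control. Plates were incubated 48 h at 28 ± 0.2 °C, and the inhibition zone was read in mm.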

Klebsiella pneumoniae [3] = test: Antimicrobial activity against Klebsiella pneumoniae NCIM 2957 at 10 ug/ml after 24 hrs by agar diffusion method; assay type: functional; how it was run: as §1
Penicillium chrysogenum [4] = test: Antimicrobial activity against Penicillium chrysogenum MTCC 1996 at 30 ug/ml after 48 hrs by agar diffusion method; assay type: functional, organism-based; how it was run: as §2
Trichoderma viride [5] = test: Antimicrobial activity against Trichoderma viride MTCC 167 at 30 ug/ml after 48 hrs by agar diffusion method; assay type: functional, organism-based; how it was run: as §2
Bacillus subtilis [6] = test: Antimicrobial activity against Bacillus subtilis MTCC 1789 at 10 ug/ml after 24 hrs by agar diffusion method; assay type: functional; how it was run: as §1
Serratia marcescens [7] = test: Antimicrobial activity against Serratia marcescens MTCC 86 at 10 ug/ml after 24 hrs by agar diffusion method; assay type: functional; how it was run: as §1
Proteus vulgaris [8] = test: Antimicrobial activity against Proteus vulgaris MTCC 1771 at 10 ug/ml after 24 hrs by agar diffusion method; assay type: functional; how it was run: as §1
Staphylococcus aureus [9] = test: Antimicrobial activity against Staphylococcus aureus MTCC 96 at 10 ug/ml after 24 hrs by agar diffusion method; assay type: functional; how it was run: as §1
Aspergillus niger [10] = test: Antimicrobial activity against Aspergillus niger MTCC 1781 at 30 ug/ml after 48 hrs by agar diffusion method; assay type: functional, organism-based; how it was run: as §2
Candida albicans [11] = test: Antimicrobial activity against Candida albicans MTCC 227 at 30 ug/ml after 48 hrs by agar diffusion method; assay type: functional, organism-based; how it was run: as §2
Pseudomonas aeruginosa [12] = test: Antimicrobial activity against Pseudomonas aeruginosa MTCC 2488 at 10 ug/ml after 24 hrs by agar diffusion method; assay type: functional; how it was run: as §1
Proteus vulgaris [13] = test: Antimicrobial activity against Proteus vulgaris MTCC 1771 after 24 hrs; assay type: functional; conditions: MTCC 1771, 24 h
How it was run: (§3)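 Agar well diffusion on Mueller Hinton agar seeded with 0.1 mL of a 10⁵ cfu/mL bacterial suspension in 0.85% sterile saline. 6 mm wells received 0.1 mL of each compound dilution in DMSO (1% DMSO; DMSO alone as control). Plates were incubated 24 h at 37 ± 0.5 °C. Read-out was zone of inhibition in mm. MIC was taken as the lowest concentration giving complete growth inhibition.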

Candida albicans [14] = test: Antimicrobial activity against Candida albicans MTCC 227 after 48 hrs; assay type: functional; conditions: MTCC 227, 48 h
How it was run: (§4)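 Fungal spore suspensions in sterile distilled water were adjusted to 10⁶ cfu/mL, and 0.1 mL was spread on Sabouraud dextrose agar. 6 mm wells were filled with 0.1 mL of compound dilution in DMSO (1% DMSO; DMSO-only control). Plates were incubated 48 h at 28 ± 0.2 °C, and inhibition zones were measured in mm. MIC was the lowest concentration completely inhibiting growth.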

Staphylococcus aureus [15] = test: Antimicrobial activity against Staphylococcus aureus MTCC 96 at MIC after 24 hrs by agar diffusion method; assay type: functional; how it was run: as §3
Aspergillus niger [16] = test: Antimicrobial activity against Aspergillus niger MTCC 1781 at MIC after 48 hrs by agar diffusion method; assay type: functional; how it was run: as §4
Aspergillus niger [17] = test: Antimicrobial activity against Aspergillus niger MTCC 1781 after 48 hrs; assay type: functional; conditions: MTCC 1781, 48 h; how it was run: as §4
Trichoderma viride [18] = test: Antimicrobial activity against Trichoderma viride MTCC 167 at MIC after 48 hrs by agar diffusion method; assay type: functional; how it was run: as §4
Priestia megaterium [19] = test: Antimicrobial activity against Bacillus megaterium MTCC 1684 at MIC after 24 hrs by agar diffusion method; assay type: functional; how it was run: as §3
Serratia marcescens [20] = test: Antimicrobial activity against Serratia marcescens MTCC 86 after 24 hrs; assay type: functional; conditions: MTCC 86, 24 h; how it was run: as §3
Aspergillus flavus [21] = test: Antimicrobial activity against Aspergillus flavus MTCC 2501 after 48 hrs; assay type: functional; conditions: MTCC 2501, 48 h; how it was run: as §4
Penicillium chrysogenum [22] = test: Antimicrobial activity against Penicillium chrysogenum MTCC 1996 after 48 hrs; assay type: functional; conditions: MTCC 1996, 48 h; how it was run: as §4
Klebsiella pneumoniae [23] = test: Antimicrobial activity against Klebsiella pneumoniae NCIM 2957 after 24 hrs; assay type: functional; conditions: NCIM 2957, 24 h; how it was run: as §3
Bacillus subtilis [24] = test: Antimicrobial activity against Bacillus subtilis MTCC 1789 at MIC after 24 hrs by agar diffusion method; assay type: functional; how it was run: as §3
Aspergillus flavus [25] = test: Antimicrobial activity against Aspergillus flavus MTCC 2501 at MIC after 48 hrs by agar diffusion method; assay type: functional; how it was run: as §4
Serratia marcescens [26] = test: Antimicrobial activity against Serratia marcescens MTCC 86 at MIC after 24 hrs by agar diffusion method; assay type: functional; how it was run: as §3
Priestia megaterium [27] = test: Antimicrobial activity against Bacillus megaterium MTCC 1684 after 24 hrs; assay type: functional; conditions: MTCC 1684, 24 h; how it was run: as §3
Klebsiella pneumoniae [28] = test: Antimicrobial activity against Klebsiella pneumoniae NCIM 2957 at MIC after 24 hrs by agar diffusion method; assay type: functional; how it was run: as §3
Candida albicans [29] = test: Antimicrobial activity against Candida albicans MTCC 227 at MIC after 48 hrs by agar diffusion method; assay type: functional; how it was run: as §4
Penicillium chrysogenum [30] = test: Antimicrobial activity against Penicillium chrysogenum MTCC 1996 at MIC after 48 hrs by agar diffusion method; assay type: functional; how it was run: as §4
Pseudomonas aeruginosa [31] = test: Antimicrobial activity against Pseudomonas aeruginosa MTCC 2488 after 24 hrs; assay type: functional; conditions: MTCC 2488, 24 h; how it was run: as §3
Trichoderma viride [32] = test: Antimicrobial activity against Trichoderma viride MTCC 167 after 48 hrs; assay type: functional; conditions: MTCC 167, 48 h; how it was run: as §4
Escherichia coli [33] = test: Antimicrobial activity against Escherichia coli MTCC 1650 at MIC after 24 hrs by agar diffusion method; assay type: functional; how it was run: as §3
Proteus vulgaris [34] = test: Antimicrobial activity against Proteus vulgaris MTCC 1771 at MIC after 24 hrs by agar diffusion method; assay type: functional; how it was run: as §3
Staphylococcus aureus [35] = test: Antimicrobial activity against Staphylococcus aureus MTCC 96 after 24 hrs; assay type: functional; conditions: MTCC 96, 24 h; how it was run: as §3
Escherichia coli [36] = test: Antimicrobial activity against Escherichia coli MTCC 1650 after 24 hrs; assay type: functional; conditions: MTCC 1650, 24 h; how it was run: as §3
Bacillus subtilis [37] = test: Antimicrobial activity against Bacillus subtilis MTCC 1789 after 24 hrs; assay type: functional; conditions: MTCC 1789, 24 h; how it was run: as §3
Pseudomonas aeruginosa [38] = test: Antimicrobial activity against Pseudomonas aeruginosa MTCC 2488 at MIC after 24 hrs by agar diffusion method; assay type: functional; how it was run: as §3

Molecule | MIC (Proteus vulgaris [13]) [µg/mL] | MIC (Candida albicans [14]) [µg/mL] | inhibition zone (IZ) (Staphylococcus aureus [15]) [mm] | inhibition zone (IZ) (Aspergillus niger [16]) | MIC (Aspergillus niger [17]) [µg/mL] | inhibition zone (IZ) (Trichoderma viride [18]) [mm] | inhibition zone (IZ) (Priestia megaterium [19]) | MIC (Serratia marcescens [20]) [µg/mL] | MIC (Aspergillus flavus [21]) [µg/mL] | MIC (Penicillium chrysogenum [22]) [µg/mL] | MIC (Klebsiella pneumoniae [23]) [µg/mL] | inhibition zone (IZ) (Bacillus subtilis [24]) | inhibition zone (IZ) (Aspergillus flavus [25]) [mm] | inhibition zone (IZ) (Serratia marcescens [26]) [mm] | MIC (Priestia megaterium [27]) [µg/mL] | inhibition zone (IZ) (Klebsiella pneumoniae [28]) [mm] | inhibition zone (IZ) (Candida albicans [29]) | inhibition zone (IZ) (Penicillium chrysogenum [30]) [mm] | MIC (Pseudomonas aeruginosa [31]) [µg/mL] | MIC (Trichoderma viride [32]) [µg/mL] | further results
CN(C)[C@@H]1C(O)=C(C(N)=O)C(=O)[C@@]2(O)C(O)=C3C(=O)c4c(O)cccc4[C@@](C)(O)[C@H]3C[C@@H]12 [TETRACYCLINE] |  |  |  |  |  |  |  |  |  |  |  |  |  |  |  |  |  |  |  |  | zone of inhibition at 10 µg/mL (Priestia megaterium [1]; MTCC 1684, 24 h, read-out: IZ): 27 mm; inhibition zone (IZ) (Aspergillus flavus [2]): inactive; zone of inhibition at 10 µg/mL (Klebsiella pneumoniae [3]; NCIM 2957, 24 h, read-out: IZ): 17 mm; inhibition zone (IZ) (Penicillium chrysogenum [4]): inactive; inhibition zone (IZ) (Trichoderma viride [5]): inactive; zone of inhibition at 10 µg/mL (Bacillus subtilis [6]; MTCC 1789, 24 h, read-out: IZ): 20 mm; zone of inhibition at 10 µg/mL (Serratia marcescens [7]; MTCC 86, 24 h, read-out: IZ): 15 mm; zone of inhibition at 10 µg/mL (Proteus vulgaris [8]; MTCC 1771, 24 h, read-out: IZ): 20 mm; zone of inhibition at 10 µg/mL (Staphylococcus aureus [9]; MTCC 96, 24 h, read-out: IZ): 25 mm; inhibition zone (IZ) (Aspergillus niger [10]): inactive; inhibition zone (IZ) (Candida albicans [11]): inactive; zone of inhibition at 10 µg/mL (Pseudomonas aeruginosa [12]; MTCC 2488, 24 h, read-out: IZ): 32 mm
NYSTATIN |  |  |  |  |  |  |  |  |  |  |  |  |  |  |  |  |  |  |  |  | inhibition zone (IZ) (Priestia megaterium [1]): inactive; inhibition zone (IZ) (Aspergillus flavus [2]): 14 mm; inhibition zone (IZ) (Klebsiella pneumoniae [3]): inactive; inhibition zone (IZ) (Penicillium chrysogenum [4]): 17 mm; inhibition zone (IZ) (Trichoderma viride [5]): 18 mm; inhibition zone (IZ) (Bacillus subtilis [6]): inactive; inhibition zone (IZ) (Serratia marcescens [7]): inactive; inhibition zone (IZ) (Proteus vulgaris [8]): inactive; inhibition zone (IZ) (Staphylococcus aureus [9]): inactive; inhibition zone (IZ) (Aspergillus niger [10]): 14 mm; inhibition zone (IZ) (Candida albicans [11]): 17 mm; inhibition zone (IZ) (Pseudomonas aeruginosa [12]): inactive
Nc1n[nH]c2nc3scc(-c4cc(Cl)ccc4O)n3c(=O)c12 | 50 (≈ 150 µM) | 250 (≈ 749 µM) | 31 | 16 mm | 250 (≈ 749 µM) | 27 | 12 mm | 50 (≈ 150 µM) | 250 (≈ 749 µM) | 250 (≈ 749 µM) | 50 (≈ 150 µM) | 10 mm | 11 | 18 | 50 (≈ 150 µM) | 13 | 12 mm | 25 | 50 (≈ 150 µM) | 250 (≈ 749 µM) | inhibition zone (IZ) (Escherichia coli [33]): inactive; inhibition zone (IZ) (Proteus vulgaris [34]): 9 mm; MIC (Staphylococcus aureus [35]): 50 µg/mL (≈ 150 µM); MIC (Escherichia coli [36]): 50 µg/mL (≈ 150 µM); MIC (Bacillus subtilis [37]): 50 µg/mL (≈ 150 µM)
Nc1n[nH]c2nc3scc(-c4ccc([N+](=O)[O-])cc4)n3c(=O)c12 | 50 (≈ 152 µM) | 250 (≈ 761 µM) | 31 | inactive | 250 (≈ 761 µM) | 29 | inactive | 50 (≈ 152 µM) | 250 (≈ 761 µM) | 250 (≈ 761 µM) | 50 (≈ 152 µM) | inactive | 16 | 16 | 50 (≈ 152 µM) | 13 | 21 mm | 32 | 50 (≈ 152 µM) | 250 (≈ 761 µM) | inhibition zone (IZ) (Escherichia coli [33]): 10 mm; inhibition zone (IZ) (Proteus vulgaris [34]): inactive; MIC (Staphylococcus aureus [35]): 50 µg/mL (≈ 152 µM); MIC (Escherichia coli [36]): 50 µg/mL (≈ 152 µM); MIC (Bacillus subtilis [37]): 50 µg/mL (≈ 152 µM)
Nc1n[nH]c2nc3scc(-c4ccc(O)cc4)n3c(=O)c12 | 50 (≈ 167 µM) | 250 (≈ 835 µM) | 30 | 16 mm | 250 (≈ 835 µM) | 26 | inactive | 50 (≈ 167 µM) | 250 (≈ 835 µM) | 250 (≈ 835 µM) | 50 (≈ 167 µM) | 12 mm | 21 | 17 | 50 (≈ 167 µM) | 11 | inactive | 29 | 50 (≈ 167 µM) | 250 (≈ 835 µM) | inhibition zone (IZ) (Pseudomonas aeruginosa [38]): 25 mm; inhibition zone (IZ) (Escherichia coli [33]): inactive; inhibition zone (IZ) (Proteus vulgaris [34]): 14 mm; MIC (Staphylococcus aureus [35]): 50 µg/mL (≈ 167 µM); MIC (Escherichia coli [36]): 50 µg/mL (≈ 167 µM); MIC (Bacillus subtilis [37]): 50 µg/mL (≈ 167 µM)
